Assay results from different studies.
Compare with care: the assays were run in different laboratories.
Effect on: metabolic stability
Host: human

| SMILES | matrix | tested at | pH | quantity | result |
| --- | --- | --- | --- | --- | --- |
| NCCOCC(=O)N1CCC[C@H](C(=O)NCc2nc(-c3ccc(C(F)(F)F)cc3)cs2)C1 | hepatocytes | 0.5 µM | – | scaled CLint | < 3.4 mL/min/kg |
| Cc1cc(S(=O)(=O)N[C@H]2CC[C@H](CN3CCN(c4ccc(NC5CCC(=O)NC5=O)cc4F)CC3)CC2)ccc1Nc1ncc(C(F)(F)F)c(N2CCC[C@](C)(O)C2)n1 (stereo partly drawn) | liver microsomes | 1 µM | – | scaled CLint | < 14 mL/min/kg |
| O=c1c2ccc(OC3CCNCC3)cc2[nH]c2cc(F)cc(Cl)c12 | liver microsomes | 1 µM | pH 7.4 | microsomal CLint | 13.9 µL/min/mg |
| Cc1cc(S(=O)(=O)N[C@H]2C[C@H](CN3CCN(c4ccc(C5CCC(=O)NC5=O)c(Cl)c4)CC3)C2)ccc1Nc1ncc(C(F)(F)F)c(N2CCC[C@](C)(O)C2)n1 (stereo partly drawn) | liver microsomes | 1 µM | – | scaled CLint | 21 mL/min/kg |
| CCOCC(=O)N1C2CCC(C(=O)NCc3nc(-c4ccc(C#N)cc4)cs3)C1CC2 (stereo not drawn) | liver microsomes | 0.5 µM | – | microsomal CLint | 42 µL/min/mg |
| CNS(=O)(=O)c1ccc(Nc2ncc(C(F)(F)F)c([C@H]3CC[C@](C)(O)CC3)n2)c(C)c1 | liver microsomes | 1 µM | – | scaled CLint | < 14 mL/min/kg |
| C[C@H](O)c1ccc(NS(=O)(=O)c2ccc(OCC3CCC3)c(Cl)c2)c2nn(C)cc12 | hepatocytes | 1 µM | – | hepatocyte CLint | 167 µL/min/10⁶ cells |
| Cc1cc(S(=O)(=O)NC2CCC(CC3CCN(c4ccc(C5CCC(=O)NC5=O)cc4)CC3)CC2)ccc1Nc1ncc(C(F)(F)F)c(N2CCC[C@](C)(O)C2)n1 (stereo partly drawn) | liver microsomes | 1 µM | – | scaled CLint | 17 mL/min/kg |
| C[C@H](O)c1cnc(NS(=O)(=O)c2ccc(C(F)(F)F)c(Cl)c2)nc1 | hepatocytes | 1 µM | – | hepatocyte CLint | < 3 µL/min/10⁶ cells |
| Cc1ccc(-c2csc(CNC(=O)[C@H]3CCCN(C(=O)[C@H]4CCC(C)(C)O4)[C@H]3C)n2)cn1 | liver microsomes | 0.5 µM | – | microsomal CLint | 155 µL/min/mg |
| CCCN(CCC)CCNc1ccc2c(=O)c3c([nH]c2c1)CCCC3 | liver microsomes | 1 µM | pH 7.4 | microsomal CLint | 21.4 µL/min/mg |
| C=CCn1c(=O)c2cnc(Nc3ccc(N4CCN(C)CC4)cc3)nc2n1-c1cccc(C(C)(C)O)n1 | liver microsomes | – | – | scaled CLint | 77 mL/min/kg |
| CCCN(CCC)CCOc1ccc2c(=O)c3c([nH]c2c1)CCCC3 | liver microsomes | 1 µM | pH 7.4 | microsomal CLint | 17.5 µL/min/mg |
| COCC(=O)N1CCC[C@H](C(=O)NCc2nc(-c3ccccc3)cs2)C1 | liver microsomes | 0.5 µM | – | microsomal CLint | < 7 µL/min/mg |
| CNS(=O)(=O)c1ccc(Nc2ncc3cc(Cl)c(=O)n(C4CCCC4)c3n2)c(C)c1 | liver microsomes | 1 µM | – | scaled CLint | 100 mL/min/kg |
| O=c1c2ccc(OCc3cccc(OC(F)(F)F)c3)cc2[nH]c2ccc(Cl)c(F)c12 | liver microsomes | 1 µM | pH 7.4 | microsomal CLint | 1.24 µL/min/mg |
| COCC(=O)N1CCC[C@H](C(=O)NCc2nc(-c3ccc(C#N)cc3)cs2)C1 | liver microsomes | 0.5 µM | – | scaled CLint | 12 mL/min/kg |
| CC(C)(C)OC(=O)N1CCC(Oc2ccc3c(=O)c4c(Cl)cc(F)cc4[nH]c3c2)CC1 | liver microsomes | 1 µM | pH 7.4 | microsomal CLint | 7.13 µL/min/mg |
| Cc1cc(S(=O)(=O)N[C@]2(C)C[C@@H](N3CCN(CC4CCN(c5ccc6c(c5F)n(C)c(=O)n6C5CCC(=O)NC5=O)CC4)CC3)C2)ccc1Nc1ncc(C(F)(F)F)c(N2CCC[C@](C)(O)C2)n1 (stereo partly drawn) | liver microsomes | 1 µM | – | scaled CLint | 120 mL/min/kg |
| CCCN(CCC)CCCOc1ccc2c(=O)c3c([nH]c2c1)CCCC3 | liver microsomes | 1 µM | pH 7.4 | microsomal CLint | 37.1 µL/min/mg |
| O=C(NCc1nc(-c2ccc(C(F)(F)F)cc2)cs1)[C@H]1CCCN(C(=O)CO[C@H]2CCCNC2)C1 | liver microsomes | 0.5 µM | – | microsomal CLint | 13 µL/min/mg |
| C[C@]1(O)CCCN(c2nc(Nc3ccc(S(=O)(=O)N[C@H]4CC[C@H](CN5CCN(c6ccc(C7CCC(=O)NC7=O)cc6F)CC5)CC4)cc3F)ncc2C(F)(F)F)C1 (stereo partly drawn) | liver microsomes | 1 µM | – | scaled CLint | < 14 mL/min/kg |
| CNC(C)(C)COCC(=O)N1CCC[C@H](C(=O)NCc2nc(-c3ccc(C(F)(F)F)cc3)cs2)C1 | liver microsomes | 0.5 µM | – | microsomal CLint | 12 µL/min/mg |
| O=c1c2c([nH]c3cc(Oc4cccc(OC(F)(F)F)c4)ccc13)CCCC2 | liver microsomes | 1 µM | pH 7.4 | microsomal CLint | 1.66 µL/min/mg |
| Cc1cc(S(=O)(=O)N[C@H]2CC[C@H](CN3CCN(c4cccc(NC5CCC(=O)NC5=O)c4)CC3)CC2)ccc1Nc1ncc(C(F)(F)F)c(N2CCC[C@](C)(O)C2)n1 (stereo partly drawn) | liver microsomes | 1 µM | – | scaled CLint | < 14 mL/min/kg |
| CCOCC(=O)N1CCC[C@H](C(=O)NCc2nc(-c3ccc(C)nc3)cs2)C1 | liver microsomes | 0.5 µM | – | scaled CLint | 11 mL/min/kg |
| O=c1c2cc(F)c(Oc3ccc(OC(F)(F)F)cc3)cc2[nH]c2cc(Cl)cc(F)c12 | liver microsomes | 1 µM | pH 7.4 | microsomal CLint | 2.63 µL/min/mg |
